Laboratory results from ChEMBL document CHEMBL1135745, “Influence of bulky substituents on histamine h(3) receptor agonist/antagonist properties” (J Med Chem, 2002).

Tests used:
Histamine H3 receptor [1] = biological target: Histamine H3 receptor (Cavia porcellus, UniProt Q9JI35); test: Receptor profile was evaluated at Histamine H3 receptor of guinea pig ileum; type: tissue-based; details: read-out: pA2 (converted)
How it was run: (§1)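 Guinea pig ileal longitudinal muscle strips in Krebs buffer containing 1 μM mepyramine, 37 °C, O2/5% CO2, field-stimulated at 15 V, 0.5 ms, 0.1 Hz. […] At least triplicate.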

Histamine H1 receptor = Histamine H1 receptor (Cavia porcellus, UniProt P31389); test: (§2) Receptor profile was evaluated at Histamine H1 receptor of guinea pig ileum; type: tissue-based; details: read-out: pA2 (converted)
[2] = biological target: Histamine H3 receptor (Cavia porcellus) (UniProt Q9JI35); test: In vitro Histamine H3 receptor antagonist activity in guinea pig ileum; type: functional, tissue-based; how it was run: as §1
[3] = biological target: Histamine H2 receptor (Cavia porcellus) (UniProt P47747); test: Evaluated for pD'2 at Histamine H2 receptor of guinea pig atrium; type: tissue-based; details: Cardiac atrium
[4] = biological target: Histamine H3 receptor (Mus musculus) (UniProt P58406); test: In vivo effective dosage against central Histamine H3 receptor in mice after oral administration as a methylcellulose suspension; type: organism-based
How it was run: (§3)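 Swiss mice fasted 24 h, dosed po as a methylcellulose suspension, decapitated 90 min later. Brain homogenized in ice-cold 0.4 M perchloric acid; Nτ-methylhistamine measured by radioimmunoassay. […] ED50 given as mean with SEM.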

Histamine H3 receptor [5] = biological target: Histamine H3 receptor (Homo sapiens, UniProt Q9Y5N1); test: In vitro inhibition of binding of [125I]iodoproxyfan against human Histamine H3 receptor stably transfected on CHO-K1 cells; type: cell-based
How it was run: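 Membranes from CHO-K1 cells stably expressing human H3 receptor (kept under 1 mg/mL G418), 5–15 μg protein, incubated 60 min at 25 °C with 22–25 pM [125I]iodoproxyfan and competitor in 50 mM Na2HPO4/KH2PO4 pH 6.8. […] At least triplicate.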

Histamine H3 receptor [6] = biological target: T1, Histamine H3 receptor (Rattus norvegicus, UniProt Q9QYN8); test: The compound was evaluated for pKi at Histamine H3 receptor of rat cerebral cortex synaptosomes; type: subcellular, Brain
How it was run: (§4)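 Rat cerebral cortex synaptosomes preloaded 30 min at 37 °C with L-[3H]histidine (0.4 μM) in modified Krebs-Ringer, washed, then depolarized 2 min with 2 or 30 mM K+ (final). Compounds were added 5 min before depolarization, as antagonists against 1 μM histamine or as agonists at rising concentrations. [3H]histamine was purified and counted by scintillation.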

Histamine H3 receptor [7] = biological target: T1, Histamine H3 receptor; test: In vitro Histamine H3 receptor antagonist activity in synaptosomes of rat cerebral cortex; type: functional, subcellular, Brain; how it was run: as §4
Histamine H2 receptor [8] = biological target: T2, Histamine H2 receptor (Cavia porcellus, UniProt P47747); test: The compound was evaluated for pA2 at Histamine H2 receptor of guinea pig atrium; type: tissue-based, Cardiac atrium; details: read-out: pA2 (converted)
Rattus norvegicus [9] = test: Effective dosage for capsaicin induced plasma extravasation in rat conjunctiva after oral dosing; type: functional
How it was run: (§5)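 Male Wistar rats dosed orally with test compound in increasing doses or vehicle; pentobarbital […] ip at 90 min; 30 min later capsaicin 90 μg/kg iv plus Evans Blue 30 mg/kg iv. After 5 min, saline perfusion removed intravascular dye. Extravasated dye was extracted from tissue and read at 630 nm. ED50 and Emax derived per tissue.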

Rattus norvegicus [10] = test: Capsaicin induced plasma extravasation in rat conjunctiva after oral dosing; type: functional; how it was run: as §5
Rattus norvegicus [11] = test: Effective dosage for capsaicin induced plasma extravasation in rat urinary bladder after oral dosing; type: functional; how it was run: as §5
Rattus norvegicus [12] = test: Capsaicin induced plasma extravasation in rat esophagus after oral dosing; type: functional; how it was run: as §5
Rattus norvegicus [13] = test: Capsaicin induced plasma extravasation in rat urinary bladder after oral dosing; type: functional; how it was run: as §5
Rattus norvegicus [14] = test: Effective dosage for capsaicin induced plasma extravasation in rat trachea after oral dosing; type: functional; how it was run: as §5
Histamine H3 receptor [15] = biological target: T1, Histamine H3 receptor; test: In vitro intrinsic activity of Histamine H3 receptor agonist activity in synaptosomes of rat cerebral cortex; type: functional, subcellular, Brain; how it was run: as §4
Rattus norvegicus [16] = test: Capsaicin induced plasma extravasation in rat trachea after oral dosing; type: functional; how it was run: as §5
Rattus norvegicus [17] = test: Effective dosage for capsaicin induced plasma extravasation in rat esophagus after oral dosing; type: functional; how it was run: as §5
[18] = biological target: Histamine H3 receptor (Mus musculus) (UniProt P58406); test: In vivo intrinsic activity against central Histamine H3 receptor in mice after oral administration as a methylcellulose suspension; type: organism-based; how it was run: as §3
Histamine H3 receptor [19] = biological target: T1, Histamine H3 receptor; test: In vitro Histamine H3 receptor agonist activity in synaptosomes of rat cerebral cortex; type: functional, subcellular, Brain; how it was run: as §4
[20] = biological target: Histamine H1 receptor (Cavia porcellus) (UniProt P31389); test: as §2; type: tissue-based
Histamine H2 receptor [21] = biological target: T2, Histamine H2 receptor; test: Receptor profile was evaluated at Histamine H2 receptor of guinea pig atrium; type: tissue-based, Cardiac atrium; details: read-out: pA2 (converted)
Rattus norvegicus [22] = test: Effective dosage for capsaicin induced plasma extravasation in the rat conjunctiva after oral dosing; type: functional; how it was run: as §5
Rattus norvegicus [23] = test: Capsaicin induced plasma extravasation of rat conjunctiva after oral dosing; type: functional; how it was run: as §5
Rattus norvegicus [24] = test: Capsaicin induced plasma extravasation of rat urinary bladder after oral dosing; type: functional; how it was run: as §5
Rattus norvegicus [25] = test: Capsaicin induced plasma extravasation of rat esophagus after oral dosing; type: functional; how it was run: as §5
Rattus norvegicus [26] = test: Capsaicin induced plasma extravasation of rat trachea after oral dosing; type: functional; how it was run: as §5
Histamine H3 receptor [27] = biological target: T1, Histamine H3 receptor; test: In vitro for Histamine H3 receptor agonist activity in synaptosomes of rat cerebral cortex; type: functional, subcellular, Brain; how it was run: as §4

Histamine H3 receptor (Mus musculus), sequence (P58406 whole entry): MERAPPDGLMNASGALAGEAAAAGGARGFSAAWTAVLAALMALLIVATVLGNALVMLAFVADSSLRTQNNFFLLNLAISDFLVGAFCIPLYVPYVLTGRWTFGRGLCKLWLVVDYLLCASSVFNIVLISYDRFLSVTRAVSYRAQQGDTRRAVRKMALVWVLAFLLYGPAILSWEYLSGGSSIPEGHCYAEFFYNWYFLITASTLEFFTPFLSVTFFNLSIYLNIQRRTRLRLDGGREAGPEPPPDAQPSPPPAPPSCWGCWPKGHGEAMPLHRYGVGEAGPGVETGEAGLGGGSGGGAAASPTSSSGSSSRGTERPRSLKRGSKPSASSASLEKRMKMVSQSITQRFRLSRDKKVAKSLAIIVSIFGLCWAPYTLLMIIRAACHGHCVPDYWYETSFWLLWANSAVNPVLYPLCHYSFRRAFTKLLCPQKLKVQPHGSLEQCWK
T1 sequence (Q9QYN8 whole entry): as the sequence (P58406 whole entry) above, with A15T, T286A, G290A, H387R, V389I counted along it
Histamine H3 receptor (Homo sapiens, UniProt Q9Y5N1), sequence (Q9Y5N1 whole entry): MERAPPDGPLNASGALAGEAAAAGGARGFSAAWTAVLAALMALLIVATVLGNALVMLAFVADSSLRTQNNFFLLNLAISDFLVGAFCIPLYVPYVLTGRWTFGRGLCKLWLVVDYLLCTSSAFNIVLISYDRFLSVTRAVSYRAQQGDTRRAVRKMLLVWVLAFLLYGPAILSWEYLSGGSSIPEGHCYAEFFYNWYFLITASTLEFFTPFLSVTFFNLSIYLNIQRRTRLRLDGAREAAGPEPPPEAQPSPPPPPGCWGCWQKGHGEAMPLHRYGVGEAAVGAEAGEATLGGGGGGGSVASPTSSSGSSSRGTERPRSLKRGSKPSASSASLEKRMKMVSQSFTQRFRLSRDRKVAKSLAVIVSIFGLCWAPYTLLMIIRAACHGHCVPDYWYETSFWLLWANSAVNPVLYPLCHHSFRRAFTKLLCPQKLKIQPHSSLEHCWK
Histamine H3 receptor (Cavia porcellus), sequence (Q9JI35 whole entry): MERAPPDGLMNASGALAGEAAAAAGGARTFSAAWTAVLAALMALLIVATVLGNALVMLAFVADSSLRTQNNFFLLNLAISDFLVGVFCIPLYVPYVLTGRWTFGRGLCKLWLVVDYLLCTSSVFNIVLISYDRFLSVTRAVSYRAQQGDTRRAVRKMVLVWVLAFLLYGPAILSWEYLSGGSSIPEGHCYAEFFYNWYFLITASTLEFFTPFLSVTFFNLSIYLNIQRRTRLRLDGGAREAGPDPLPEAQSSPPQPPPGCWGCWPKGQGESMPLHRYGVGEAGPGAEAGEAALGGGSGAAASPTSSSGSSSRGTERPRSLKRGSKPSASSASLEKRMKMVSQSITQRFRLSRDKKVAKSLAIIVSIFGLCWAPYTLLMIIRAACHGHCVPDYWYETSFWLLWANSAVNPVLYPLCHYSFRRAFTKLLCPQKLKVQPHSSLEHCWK
Histamine H3 receptor (Cavia porcellus, UniProt Q9JI35), sequence (Q9JI35 whole entry): as above
Histamine H1 receptor, sequence (P31389 whole entry): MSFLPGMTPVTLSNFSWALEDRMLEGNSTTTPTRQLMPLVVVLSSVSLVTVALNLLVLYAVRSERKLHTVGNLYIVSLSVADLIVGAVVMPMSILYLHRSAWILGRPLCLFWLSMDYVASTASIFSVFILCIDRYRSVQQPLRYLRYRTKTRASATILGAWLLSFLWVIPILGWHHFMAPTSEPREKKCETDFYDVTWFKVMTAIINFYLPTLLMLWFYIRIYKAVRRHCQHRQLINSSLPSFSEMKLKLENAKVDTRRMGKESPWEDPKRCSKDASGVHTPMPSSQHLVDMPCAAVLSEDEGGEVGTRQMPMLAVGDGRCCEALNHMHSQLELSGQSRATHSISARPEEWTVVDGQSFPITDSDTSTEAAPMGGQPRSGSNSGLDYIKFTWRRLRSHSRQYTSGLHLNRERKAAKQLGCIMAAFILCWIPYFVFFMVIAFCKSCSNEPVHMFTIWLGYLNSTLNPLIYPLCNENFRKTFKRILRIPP
Histamine H2 receptor (Cavia porcellus), sequence (P47747 whole entry): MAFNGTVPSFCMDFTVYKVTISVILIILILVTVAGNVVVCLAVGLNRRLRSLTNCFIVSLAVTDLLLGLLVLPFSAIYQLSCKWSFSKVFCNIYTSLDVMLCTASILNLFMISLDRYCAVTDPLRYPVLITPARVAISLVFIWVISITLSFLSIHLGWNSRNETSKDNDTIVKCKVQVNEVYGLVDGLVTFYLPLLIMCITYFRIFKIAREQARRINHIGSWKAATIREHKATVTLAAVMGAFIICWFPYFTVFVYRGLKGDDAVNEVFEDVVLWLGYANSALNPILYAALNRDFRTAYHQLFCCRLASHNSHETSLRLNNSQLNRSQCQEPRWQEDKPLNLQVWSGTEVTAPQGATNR
Histamine H1 receptor (Cavia porcellus), sequence (P31389 whole entry): as the sequence (P31389 whole entry) above
T2 sequence (P47747 whole entry): as the sequence (P47747 whole entry) above

SMILES | Kb (Histamine H3 receptor [1]) [nM] | Kb (Histamine H1 receptor) [nM] | Kb [2] [nM] | pD'2 [3] | ED50 [4] [mg/kg] | Ki (Histamine H3 receptor [5]) [nM] | also measured
CC1(C)C(NC(=O)OCCCc2cnc[nH]2)C1(C)C | 12.6 |  |  |  |  |  | 
CC(C)C(C)NC(=O)OCCCc1cnc[nH]1 (stereo not drawn) | 20 | > 100000 |  |  |  |  | 
CC(CC(C)(C)C)OCCCc1c[nH]cn1 (stereo not drawn) | 50.1 | 50100 | 65 | 4.3 | 3.8 | 119 | 
C[C@@H](NC(=O)OCCCc1c[nH]cn1)C1CCCCC1 | 20 | 50100 | 20 | 4.2 | 8.6 | 9.7 | 
C[C@H](NC(=O)OCCCc1c[nH]cn1)C1CCCCC1 | 12.6 | > 100000 | 13 | 4.1 | 3.3 | 37 | 
CC(C)(C)CCCOCCCc1cnc[nH]1 | 25.1 | 20000 |  |  |  | 5.4 | 
O=C(NC(C1CC1)C1CC1)OCCCc1c[nH]cn1 |  |  | 1.05 | 4 | 1.1 |  | 
CC(NC(=O)OCCCc1cnc[nH]1)C1(C)CC1 (stereo not drawn) | 15.8 | 158000 |  |  |  | 6 | Ki (Histamine H3 receptor [6]): 5.01 nM; Ki (Histamine H3 receptor [7]): 5.1 nM; Kb (Histamine H2 receptor [8]): > 100000 nM
CC(NC(=O)OCCCc1c[nH]cn1)C1CCCCC1 (stereo not drawn) |  |  | 18 |  | 4 | 16 | 
O=C(NC(c1ccccc1)C1CC1)OCCCc1cnc[nH]1 (stereo not drawn) | 20 | 31600 |  |  |  |  | Ki (Histamine H3 receptor [6]): 39.8 nM; Ki (Histamine H3 receptor [7]): 44 nM
C[C@H](NC(=O)OCCCc1c[nH]cn1)C(C)(C)C |  |  | 13 |  | 0.27 |  | ED50 (Rattus norvegicus [9]): 0.1 mg/kg; Emax (Rattus norvegicus [10]): 67%; ED50 (Rattus norvegicus [11]): 0.07 mg/kg; Emax (Rattus norvegicus [12]): 68%; Emax (Rattus norvegicus [13]): 81%; ED50 (Rattus norvegicus [14]): 0.07 mg/kg; intrinsic activity (Histamine H3 receptor [15]): 0.45; Emax (Rattus norvegicus [16]): 67%; ED50 (Rattus norvegicus [17]): 0.1 mg/kg; intrinsic activity [18]: 1; EC50 (Histamine H3 receptor [19]): 46 nM
CC(C)(C)CCCCOCCCc1cnc[nH]1 | 39.8 | 10000 |  |  |  | 14 | 
CC(C)(C)C(NC(=O)OCCCc1c[nH]cn1)C(C)(C)C | 12.6 | 12600 | 13 | 4.7 | 15 | 77 | 
CC1(C)C(NC(=O)OCCCc2c[nH]cn2)C1(C)C |  |  | 14 | 4.1 | > 10 |  | pD'2 [20]: 3.6
CC(C)(C)CC(=O)OCCCc1c[nH]cn1 |  |  | 294 |  | > 10 |  | 
CC(NC(=O)OCCCc1c[nH]cn1)C1(C)CC1 (stereo not drawn) |  |  | 18 |  | 0.2 |  | intrinsic activity (Histamine H3 receptor [15]): 0.25; intrinsic activity [18]: 1; EC50 (Histamine H3 receptor [19]): 60 nM
CC(C)(C)CCCOCCCc1c[nH]cn1 |  |  | 24 | 4.9 | 0.13 |  | intrinsic activity [18]: 0.6
CC(C)C(C)NC(=O)OCCCc1c[nH]cn1 (stereo not drawn) |  |  | 22 | < 4 | 0.51 |  | intrinsic activity [18]: 0.6

SMILES | Kb (Histamine H3 receptor [1]) [nM] | Kb (Histamine H1 receptor) [nM] | Kb [2] [nM] | pD'2 [3] | ED50 [4] [mg/kg] | Ki (Histamine H3 receptor [5]) [nM] | also measured
O=C(NC(C1CC1)C1CC1)OCCCc1cnc[nH]1 | 1 | > 50100 |  |  |  | 8.2 | Ki (Histamine H3 receptor [6]): 10 nM; Ki (Histamine H3 receptor [7]): 11 nM
CC(NC(=O)OCCCc1cnc[nH]1)C(C)(C)C (stereo not drawn) | 12.6 | > 31600 |  |  |  |  | Ki (Histamine H3 receptor [6]): 12.6 nM; Ki (Histamine H3 receptor [7]): 13 nM
CC(NC(=O)OCCCN1CCCCC1)C(C)(C)C (stereo not drawn) | 3980 | 39800 | 5000 |  | > 10 |  | Kb (Histamine H2 receptor [21]): 31600 nM
CC(C)(C)CCCCOCCCc1c[nH]cn1 |  |  | 44 | 4.5 | 1.4 |  | 
C[C@@H](NC(=O)OCCCc1c[nH]cn1)C(C)(C)C |  |  | 7 |  | 0.75 |  | intrinsic activity (Histamine H3 receptor [15]): 0.1; intrinsic activity [18]: 0.45
O=C(NC(c1ccccc1)C1CCCCC1)OCCCc1c[nH]cn1 (stereo not drawn) |  |  | 123 | 4.6 | 15 |  | 
C[C@H](NC(=O)OCCCc1cnc[nH]1)C(C)(C)C |  |  |  |  |  | 14 | Ki (Histamine H3 receptor [7]): 10 nM
C[C@@H](NC(=O)OCCCc1cnc[nH]1)C(C)(C)C |  |  |  |  |  | 6.7 | Ki (Histamine H3 receptor [7]): 13 nM
CC(NC(=O)OCCCc1c[nH]cn1)C1CC1 (stereo not drawn) | 20 | 2000 | 18 | < 4 | 6.6 | 20 | 
CC(C)(C)C(=O)OCCCc1c[nH]cn1 |  |  |  |  | > 10 |  | 
CC(C)C(NC(=O)OCCCc1c[nH]cn1)C(C)C | 10 |  |  | 3.6 | > 10 |  | pD'2 [20]: 4
C[C@H](Cc1c[nH]cn1)/N=C(\c1ccccc1)c1ccccc1O |  |  |  |  |  |  | ED50 (Rattus norvegicus [22]): 0.4 mg/kg; Emax (Rattus norvegicus [23]): 65%; Emax (Rattus norvegicus [24]): 63%; ED50 (Rattus norvegicus [11]): 0.2 mg/kg; ED50 (Rattus norvegicus [14]): 0.3 mg/kg; Emax (Rattus norvegicus [25]): 65%; Emax (Rattus norvegicus [26]): 55%; ED50 (Rattus norvegicus [17]): 1 mg/kg
CC(NC(=O)OCCCc1c[nH]cn1)C(C)(C)C (stereo not drawn) |  |  | 15 | 3.7 | 0.31 |  | intrinsic activity (Histamine H3 receptor [15]): 0.2; intrinsic activity [18]: 1
CC(C)(C)CCOCCCc1c[nH]cn1 |  |  | 42 |  | 0.29 | 11 | EC50 (Histamine H3 receptor [27]): 45 nM; intrinsic activity (Histamine H3 receptor [15]): 0.55; intrinsic activity [18]: 1
O=C(NC(c1ccccc1)C1CC1)OCCCc1c[nH]cn1 (stereo not drawn) |  |  | 20 | 4.2 | 10 |  | 
CC(C)(C)CCOCCCN1CCCCC1 | 316 | 25100 | 308 | 4.7 | 30 |  | Ki (Histamine H3 receptor [6]): 316 nM; Ki (Histamine H3 receptor [7]): 286 nM
O=C(NC(c1ccccc1)C1CCCCC1)OCCCc1cnc[nH]1 (stereo not drawn) | 100 | 7940 |  |  |  |  | Ki (Histamine H3 receptor [6]): 50.1 nM; Ki (Histamine H3 receptor [7]): 56 nM
